Screening results from PubChem.
HCV core dimer: inhibitors of HCV core protein dimerization, primary screen, biochemical, TR-FRET, high-throughput. TR-FRET GST/Flag-core106 dimerization, 1536-well. inhibition, % at 5 µM. hit rate 0.33% among 300,000. AID 1899, 2009;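 active = inhibition above the mean of all tested compounds plus 3 SD, set per screening campaign, cut at about 45% in these data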
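System: GST/Flag-tagged HCV core106 proteins. Incubation: compound-protein-antibody incubation 4 h at 22.5 °C. Technique: HTRF with 340 nm excitation, 617/671 nm emission. Medium: KF-containing HEPES buffer, pH 7.45, DTT, CHAPS, BSA. Read-out: inhibition (%) from 671 over 617 nm ratio. Also added: Eu(K)-anti-GST 90 ng/mL plus XL665-anti-Flag 1 µg/mL.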
NadD block: inhibitors of S. aureus NadD, primary screen, biochemical, colorimetric, uHTS; Nicotinate-nucleotide adenylyltransferase NadD (Staphylococcus aureus N315); purified NadD enzyme, colorimetric absorbance read-out; inhibition, % at 20 µM; hit rate 0.78% among 360,000; in the data active = inhibition above about 26%
Pemphigus Ab inh: inhibitors of pemphigus antibody binding to DSG3, primary screen, biochemical, bead-based, flow cytometry, scFv-GFP; hit rate 0.48% among 310,000; binding (percent of control), % at 10 µM; Desmoglein-3 (Homo sapiens), P32926; DSG3-coupled beads, scFv-anti-DSG3-GFP binding; active compounds read low; AID 588358, 2011;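 active = binding more than 3 SD below its plate's average and above zero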;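 note: hits lower antibody fragment binding to DSG3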
Rce1 inhib: yeast Rce1p protease inhibitors, primary screen, biochemical, fluorescence, cell-free homogeneous; CAAX prenyl protease 2 (Saccharomyces cerevisiae (strain ATCC 204508 / S288c)), Q03530; calls only; AID 2563, 2010; yeast membranes, quenched prenylated peptide cleavage fluorescence; hit rate 0.27% among 290,000;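 active = fall in fluorescence gain of 50% or more versus controls, with final raw signal at or below 3038400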;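 note: plate controls were neutral control wells for no effect and wells lacking membranes for full effect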
Target sequence (Q03530 whole entry, looked up): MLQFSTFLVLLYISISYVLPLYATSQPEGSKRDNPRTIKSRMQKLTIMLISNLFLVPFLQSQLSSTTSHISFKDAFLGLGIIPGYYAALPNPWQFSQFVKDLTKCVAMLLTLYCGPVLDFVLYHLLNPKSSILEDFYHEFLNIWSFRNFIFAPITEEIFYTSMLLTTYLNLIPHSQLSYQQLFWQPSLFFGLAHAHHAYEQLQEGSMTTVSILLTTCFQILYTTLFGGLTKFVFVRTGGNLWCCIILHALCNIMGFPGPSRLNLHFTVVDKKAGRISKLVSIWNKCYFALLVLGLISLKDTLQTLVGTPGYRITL
Tb MetRS inh: T. brucei MetRS inhibitors, primary screen, biochemical, luminescence; AID 624268, 2012; inhibition, % at 11.9 µM; hit rate 0.4% among 360,000; purified T. brucei MetRS, ATP depletion, Kinase-Glo luminescence;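 active = inhibition above a per-plate cutoff of the control wells' mean inhibition plus 3 SD, cut at about 5.5% in these data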;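 note: 0% = DMSO wells median and 100% = median of wells with control inhibitor compound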
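Assay system: T. brucei methionyl-tRNA synthetase, purified | Medium: HEPES buffer with MgCl2, KCl, DTT, spermine, BSA, pyrophosphatase | Compound: 11.9 µM single point | Incubation: 15 min enzyme-compound preincubation, 2 h reaction, 10 min detection, 25 °C | Measured by: Kinase-Glo luciferase luminescence reporting remaining unconsumed ATP | Measure: % inhibition normalized to control-well medians | Replication: Singlicate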
Active calls of the source: *. Shown are actives, neighbours in structure and some others; about 1.9% of the full set was active somewhere.

What do the screens show for `Nc1ccc(OC(=O)Nc2ccc(O)cc2)cc1`?
HCV core dimer: 3; NadD block: -5; Pemphigus Ab inh: 98; Rce1 inhib: inactive; Tb MetRS inh: 0

Results for CCCCn1c(N)c(N(CCOC)C(=O)c2cccc(N3C(=O)c4ccccc4C3=O)c2)c(=O)[nH]c1=O ?
HCV core dimer: 2; NadD block: 3; Pemphigus Ab inh: inconclusive; Rce1 inhib: inactive; Tb MetRS inh: 0

How did Cc1ccc(C)c(/C=C(\C(=O)O)c2ccc(S(=O)(=O)N3CCCCC3)s2)c1 do in these assays?
HCV core dimer: 57*; NadD block: 10; Pemphigus Ab inh: 98; Rce1 inhib: inactive; Tb MetRS inh: 0

How did C=COC(=O)CSc1snc(SCC(=O)OC)c1C#N do in these assays?
HCV core dimer: 89*; NadD block: -2; Pemphigus Ab inh: 99; Rce1 inhib: inactive; Tb MetRS inh: 0

What do the screens show for `Cc1cc(Cl)cc(C)c1OCCn1ccnc1`?
HCV core dimer: 6; NadD block: -3; Pemphigus Ab inh: 99; Rce1 inhib: inactive; Tb MetRS inh: 2

How did CCOC(=O)CSc1nc(N(C)C)nc(N(C)C#N)n1 do in these assays?
HCV core dimer: 4; NadD block: 6; Pemphigus Ab inh: 107; Rce1 inhib: inactive; Tb MetRS inh: -1

Results for Cc1cc(CNC(=O)c2ccc(C)c([N+](=O)[O-])c2)c2ccccc2n1 ?
HCV core dimer: 2; NadD block: -1; Pemphigus Ab inh: 101; Rce1 inhib: inactive; Tb MetRS inh: 0

What do the screens show for `CCCCCCCCOC(=O)CCc1c(C)[nH]c(=S)[nH]c1=O`?
HCV core dimer: 3; NadD block: 2; Pemphigus Ab inh: 11*; Rce1 inhib: inactive; Tb MetRS inh: -2

How did Oc1cccc2cc3cccc(O)c3c(O)c12 do in these assays?
HCV core dimer: 25; NadD block: 70*; Pemphigus Ab inh: 83; Rce1 inhib: inactive; Tb MetRS inh: 0

What do the screens show for `O=C(c1ccc(Cn2c(=O)[nH]c3ccsc3c2=O)cc1)N1CCN(c2ccccc2)CC1`?
HCV core dimer: 7; NadD block: -5; Pemphigus Ab inh: 100; Rce1 inhib: inactive; Tb MetRS inh: -1

Results for Cc1ccc2cc(C(c3nnnn3C3CCCC3)N(Cc3ccco3)Cc3cccs3)c(=O)[nH]c2c1 (configuration not stated) ?
HCV core dimer: 14; NadD block: 39*; Pemphigus Ab inh: 100; Rce1 inhib: inactive; Tb MetRS inh: 0

What do the screens show for `CCN(CC)c1ccc(NC(=O)CCCCC(=O)Nc2ccc(N(CC)CC)cc2)cc1`?
HCV core dimer: -18; NadD block: -2; Pemphigus Ab inh: 88*; Tb MetRS inh: 0

What do the screens show for `COC(=O)c1cccc(NC(=O)C2CCCN2C(=O)c2cccs2)c1` (configuration not stated)?
NadD block: -5; Pemphigus Ab inh: 106; Tb MetRS inh: 0

Results for CC1(C(=O)N(CC(=O)NC2CCCC2)Cc2ccccc2)CC(=O)N=C2C=CC=CN21 (configuration not stated) ?
HCV core dimer: -12; NadD block: 1; Pemphigus Ab inh: 107; Rce1 inhib: active; Tb MetRS inh: 0

What do the screens show for `CCc1ccc(OCC(=O)N/N=C\c2ccco2)c([N+](=O)[O-])c1`?
HCV core dimer: 54*; NadD block: -1; Pemphigus Ab inh: 99; Rce1 inhib: inactive; Tb MetRS inh: 0

What do the screens show for `Cc1ccccc1N1CCN(C2=NC(=O)/C(=C/c3cn[nH]c3-c3ccccc3)S2)CC1`?
HCV core dimer: -7; NadD block: 41*; Pemphigus Ab inh: 133; Rce1 inhib: inactive; Tb MetRS inh: 0

How did Clc1cccc(CN2CCc3c([nH]c4ccccc34)C2)c1Cl do in these assays?
HCV core dimer: 2; NadD block: -7; Pemphigus Ab inh: 103; Rce1 inhib: active; Tb MetRS inh: 0

What do the screens show for `COC(=O)c1ccc(N2C(c3cc(OC)cc(OC)c3)=Cc3ccc(OC)cc3C2CC(=O)c2ccco2)cc1` (configuration not stated)?
NadD block: 22; Tb MetRS inh: -1
